Assay results taken from ChEMBL document CHEMBL2021852 (ACS Med Chem Lett, 2011).
Blank lines part the entries; values can stand above or below the compound they belong to.

Experiments:
[1] = AUC (0 to t) in cynomolgus monkey at 2 mg/kg, po; type: ADME, organism-based, Macaca fascicularis; set-up: dose 2 mg/kg, route oral; conditions: plasma
Outline: (§1)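 Compounds were dosed as fumarate salts in separate intravenous and oral arms. Oral AUC(0–t), IV half-life, IV clearance, Vss and oral bioavailability (F) were derived from the plasma levels.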

[2] = AUC (0 to t) in dog at 1 mg/kg, po; type: ADME, organism-based, Canis lupus familiaris; set-up: dose 1 mg/kg, route oral; conditions: plasma; outline: as §1
[3] = Half life in rat at 2 mg/kg, iv; type: ADME, organism-based; set-up: dose 2 mg/kg, route intravenous; conditions: in vivo; outline: as §1
[4] = Half life in cynomolgus monkey at 1 mg/kg, iv; type: ADME, organism-based, Macaca fascicularis; set-up: dose 1 mg/kg, route intravenous; conditions: in vivo; outline: as §1
[5] = Half life in dog at 0.5 mg/kg, iv; type: ADME, organism-based, Canis lupus familiaris; set-up: dose 0.5 mg/kg, route intravenous; conditions: in vivo; outline: as §1
[6] = Clearance in rat at 2 mg/kg, iv; type: ADME, organism-based; set-up: dose 2 mg/kg, route intravenous; conditions: in vivo; outline: as §1
[7] = Clearance in cynomolgus monkey at 1 mg/kg, iv; type: ADME, organism-based, Macaca fascicularis; set-up: dose 1 mg/kg, route intravenous; conditions: in vivo; outline: as §1
[8] = Clearance in dog at 0.5 mg/kg, iv; type: ADME, organism-based, Canis lupus familiaris; set-up: dose 0.5 mg/kg, route intravenous; conditions: in vivo; outline: as §1
[9] = Volume of distribution at steady state in rat at 2 mg/kg, iv and 10 mg/kg, po; type: ADME, organism-based; conditions: in vivo, read-out: Vdss; outline: as §1
[10] = Volume of distribution at steady state in cynomolgus monkey at 1 mg/kg, iv and 2 mg/kg, po; type: ADME, organism-based, Macaca fascicularis; conditions: in vivo, read-out: Vdss; outline: as §1
[11] = Volume of distribution at steady state in dog at 0.5 mg/kg, iv and 1 mg/kg, po; type: ADME, organism-based, Canis lupus familiaris; conditions: in vivo, read-out: Vdss; outline: as §1
[12] = Oral bioavailability in cynomolgus monkey at 2 mg/kg; type: ADME, organism-based, Macaca fascicularis; conditions: in vivo; outline: as §1
[13] = Oral bioavailability in dog at 1 mg/kg; type: ADME, organism-based, Canis lupus familiaris; conditions: in vivo; outline: as §1
Renin [14] = target: T1, Renin (Homo sapiens, UniProt P00797); experiment: Inhibition of human recombinant renin using DABCYL-gamma-Abu-Ile-His-Pro-Phe-His-Leu-Val-Ile-His-Thr-EDANS as substrate for 60 mins by fluorimetry
T1 sequence (P00797 whole entry): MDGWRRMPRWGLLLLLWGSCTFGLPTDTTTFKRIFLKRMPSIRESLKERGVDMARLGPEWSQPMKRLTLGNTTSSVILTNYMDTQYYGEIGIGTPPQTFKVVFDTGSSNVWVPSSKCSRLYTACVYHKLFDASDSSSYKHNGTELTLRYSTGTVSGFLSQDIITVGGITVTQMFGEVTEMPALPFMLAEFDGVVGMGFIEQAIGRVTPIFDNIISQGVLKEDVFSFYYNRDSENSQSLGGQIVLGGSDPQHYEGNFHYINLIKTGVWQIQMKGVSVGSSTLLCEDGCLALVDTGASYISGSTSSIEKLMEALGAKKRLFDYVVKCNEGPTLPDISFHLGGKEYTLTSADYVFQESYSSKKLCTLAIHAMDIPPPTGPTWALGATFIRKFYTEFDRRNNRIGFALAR
Outline: (§2)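 Purified recombinant human renin measured in buffer; each value is the average of at least two replicates.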

Renin [15] = target: T1, Renin; experiment: Inhibition of human recombinant renin using H-Asp-Arg-Val-Tyr-Ile-His-Pro-Phe-His-Leu-Val-Ile-His-Asn-OH as substrate assessed as formation of angiotensin1 product after 2 hrs by competive radioimmunoassay; outline: as §2
Renin [16] = target: T1, Renin; experiment: Inhibition of renin in human plasma assessed as formation of angiotensin1 product after 90 mins by competitive radioimmunoassay
Outline: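 IC50 for renin inhibition determined in the presence of human plasma; each value is the average of at least two replicates.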

[17] = Fraction unbound in dog plasma; type: ADME, cell-free, Canis lupus familiaris
[18] = Fraction unbound in cynomolgus monkey plasma; type: ADME, cell-free, Macaca fascicularis
Salmonella typhimurium [19] = experiment: Mutagenicity against Salmonella typhimurium in the presence of S9-mix; type: toxicity, organism-based; conditions: salmonella enterica subsp. enterica serovar typhimurium
Salmonella typhimurium [20] = experiment: Mutagenicity against Salmonella typhimurium in the absence of S9-mix; type: toxicity, organism-based; conditions: salmonella enterica subsp. enterica serovar typhimurium
L5178Y [21] = experiment: Genotoxicity against TK-positive mouse L5178Y cells; type: toxicity, cell-based
L5178Y [22] = experiment: Genotoxicity against TK-negative mouse L5178Y cells; type: toxicity, cell-based
Cytochrome P450 3A4 = Cytochrome P450 3A4 (Homo sapiens, UniProt P08684); experiment: Inhibition of CYP3A4 using testosterone as substrate in human liver microsome for 20 mins by HPLC analysis; type: ADME, microsomes
Outline: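 CYP3A4 inhibition measured in human liver microsomes; IC50 is the average of at least two replicates.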

[23] = AUC (0 to t) in rat at 4 mg/kg, po; type: ADME, organism-based; set-up: dose 4 mg/kg, route oral; conditions: plasma; outline: as §1
[24] = Half life in rat at 0.8 mg/kg, iv; type: ADME, organism-based; set-up: dose 0.8 mg/kg, route intravenous; conditions: in vivo; outline: as §1
[25] = Clearance in rat at 0.8 mg/kg, iv; type: ADME, organism-based; set-up: dose 0.8 mg/kg, route intravenous; conditions: in vivo; outline: as §1
[26] = Volume of distribution at steady state in rat at 0.8 mg/kg, iv and 4 mg/kg, po; type: ADME, organism-based; conditions: in vivo, read-out: Vdss; outline: as §1
[27] = Oral bioavailability in rat at 4 mg/kg; type: ADME, organism-based; conditions: in vivo; outline: as §1
[28] = AUC (0 to t) in rat at 8.2 mg/kg, po; type: ADME, organism-based; set-up: dose 8.2 mg/kg, route oral; conditions: plasma; outline: as §1
[29] = Half life in rat at […], iv; type: ADME, organism-based; set-up: dose 1.5 mg/kg, route intravenous; conditions: in vivo
[30] = Clearance in rat at […], iv; type: ADME, organism-based; set-up: dose 1.5 mg/kg, route intravenous; conditions: in vivo
[31] = Volume of distribution at steady state in rat at […], iv and 8.2 mg/kg, po; type: ADME, organism-based; conditions: in vivo, read-out: Vdss
[32] = Oral bioavailability in rat at 8.2 mg/kg; type: ADME, organism-based; conditions: in vivo; outline: as §1
[33] = AUC (0 to t) in rat at 10 mg/kg, po; type: ADME, organism-based; set-up: dose 10 mg/kg, route oral; conditions: plasma; outline: as §1
[34] = Half life in dog at 1 mg/kg, iv; type: ADME, organism-based, Canis lupus familiaris; set-up: dose 1 mg/kg, route intravenous; conditions: in vivo
[35] = Clearance in dog at 1 mg/kg, iv; type: ADME, organism-based, Canis lupus familiaris; set-up: dose 1 mg/kg, route intravenous; conditions: in vivo

Cytochrome P450 3A4, sequence (P08684 whole entry): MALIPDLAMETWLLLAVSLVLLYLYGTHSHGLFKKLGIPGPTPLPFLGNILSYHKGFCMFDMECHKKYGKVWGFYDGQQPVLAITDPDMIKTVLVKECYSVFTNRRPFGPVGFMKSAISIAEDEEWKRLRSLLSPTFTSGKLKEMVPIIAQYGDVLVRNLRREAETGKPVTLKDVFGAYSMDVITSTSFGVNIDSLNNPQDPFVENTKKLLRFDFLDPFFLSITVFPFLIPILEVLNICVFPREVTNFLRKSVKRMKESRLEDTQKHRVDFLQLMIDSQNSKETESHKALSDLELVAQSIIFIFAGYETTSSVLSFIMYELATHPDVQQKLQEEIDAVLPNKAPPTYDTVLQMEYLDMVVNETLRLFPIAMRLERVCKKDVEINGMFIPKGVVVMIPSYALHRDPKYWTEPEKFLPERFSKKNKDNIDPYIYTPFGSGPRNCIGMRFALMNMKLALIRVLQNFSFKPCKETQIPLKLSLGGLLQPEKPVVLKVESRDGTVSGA

Compound: CN[C@H](CNC(=O)N1CCC[C@@H]([C@@H](OCCNC(=O)OC)c2cccc(Cl)c2)C1)C[C@H]1CCCOC1.O=C(O)/C=C/C(=O)O
AUC(0-t) [1]: 404 ng·h/mL
AUC(0-t) [2]: 484 ng·h/mL
half-life [3]: 7.3 h
half-life [4]: 12.3 h
half-life [5]: 9.9 h
clearance [6]: 128 mL/min/kg
clearance [7]: 29.6 mL/min/kg
clearance [8]: 12.9 mL/min/kg
Vd [9]: 38 L/kg
Vd [10]: 4.7 L/kg
Vd [11]: 4 L/kg
bioavailability [12]: 18%
bioavailability [13]: 41%

Compound: COCCCC[C@@](O)(c1cccc(Cl)c1F)[C@@H]1CCCN(C(=O)NC[C@@H](N)CC2CCCCC2)C1.O=C(O)/C=C/C(=O)O
AUC(0-t) [23]: 269 ng·h/mL
half-life [24]: 51 h
clearance [25]: 47 mL/min/kg
Vd [26]: 101 L/kg
bioavailability [27]: 29.5%

Compound: CNC[C@H](CC1CCCCC1)NC(=O)N1CCC[C@@H]([C@@](O)(CCCCOC)c2cccc(Cl)c2F)C1
IC50 (Renin [14]): 0.73 nM
IC50 (Renin [16]): 9.4 nM

Compound: CNC[C@H](C[C@H]1CCCOC1)NC(=O)N1CCC[C@@H]([C@@H](OCCNC(=O)OC)c2cccc(Cl)c2)C1.O=C(O)/C=C/C(=O)O
AUC(0-t) [28]: 167 ng·h/mL
AUC(0-t) [1]: 172 ng·h/mL
half-life [29]: 18.3 h
half-life [4]: 14 h
clearance [30]: 48 mL/min/kg
clearance [7]: 9.5 mL/min/kg
Vd [31]: 39 L/kg
Vd [10]: 5 L/kg
bioavailability [32]: 7.5%
bioavailability [12]: 5.3%

Compound: COCCCOc1cc(C[C@@H](C[C@H](N)[C@@H](O)C[C@H](C(=O)NCC(C)(C)C(N)=O)C(C)C)C(C)C)ccc1OC.COCCCOc1cc(C[C@@H](C[C@H](N)[C@@H](O)C[C@H](C(=O)NCC(C)(C)C(N)=O)C(C)C)C(C)C)ccc1OC.O=C(O)/C=C/C(=O)O [ALISKIREN FUMARATE]
AUC(0-t) [33]: 21 ng·h/mL
AUC(0-t) [2]: 149 ng·h/mL
half-life [3]: 39.6 h
half-life [4]: 14.7 h
half-life [34]: 16.3 h
clearance [7]: 2.5 mL/min/kg
clearance [35]: 11 mL/min/kg
bioavailability [12]: 1.4%
bioavailability [13]: 11%

More lines, main results first:

IC50 (Renin [14]): 0.47 nM
IC50 (Renin [15]): 0.3 nM
IC50 (Renin [16]): 1.1 nM
fraction unbound [17]: 0.22
fraction unbound [18]: 0.29
Compound: CN[C@H](CNC(=O)N1CCC[C@@H]([C@@H](OCCNC(=O)OC)c2cccc(Cl)c2)C1)C[C@H]1CCCOC1 [VTP-27999]
Activity (Salmonella typhimurium [19]): Non-toxic
Activity (Salmonella typhimurium [20]): Non-toxic
Activity (L5178Y [21]): Non-toxic
Activity (L5178Y [22]): Non-toxic

IC50 (Cytochrome P450 3A4): 4600 nM
Compound: CNC[C@H](CC1CCCCC1)NC(=O)N1CCC[C@@H]([C@@H](OCCNC(=O)OC)c2cccc(Cl)c2)C1

IC50 (Renin [14]): 5.5 nM
IC50 (Renin [15]): 2.7 nM
IC50 (Renin [16]): 4.5 nM
Compound: CNC[C@H](C[C@@H]1CCCOC1)NC(=O)N1CCC[C@@H]([C@@H](OCCNC(=O)OC)c2cccc(Cl)c2)C1
